Measured values collected from several papers.
Target: Ephrin type-B receptor 3 (EPHB3, Homo sapiens, UniProt P54753)
Residues used in one study (P54753 34-998): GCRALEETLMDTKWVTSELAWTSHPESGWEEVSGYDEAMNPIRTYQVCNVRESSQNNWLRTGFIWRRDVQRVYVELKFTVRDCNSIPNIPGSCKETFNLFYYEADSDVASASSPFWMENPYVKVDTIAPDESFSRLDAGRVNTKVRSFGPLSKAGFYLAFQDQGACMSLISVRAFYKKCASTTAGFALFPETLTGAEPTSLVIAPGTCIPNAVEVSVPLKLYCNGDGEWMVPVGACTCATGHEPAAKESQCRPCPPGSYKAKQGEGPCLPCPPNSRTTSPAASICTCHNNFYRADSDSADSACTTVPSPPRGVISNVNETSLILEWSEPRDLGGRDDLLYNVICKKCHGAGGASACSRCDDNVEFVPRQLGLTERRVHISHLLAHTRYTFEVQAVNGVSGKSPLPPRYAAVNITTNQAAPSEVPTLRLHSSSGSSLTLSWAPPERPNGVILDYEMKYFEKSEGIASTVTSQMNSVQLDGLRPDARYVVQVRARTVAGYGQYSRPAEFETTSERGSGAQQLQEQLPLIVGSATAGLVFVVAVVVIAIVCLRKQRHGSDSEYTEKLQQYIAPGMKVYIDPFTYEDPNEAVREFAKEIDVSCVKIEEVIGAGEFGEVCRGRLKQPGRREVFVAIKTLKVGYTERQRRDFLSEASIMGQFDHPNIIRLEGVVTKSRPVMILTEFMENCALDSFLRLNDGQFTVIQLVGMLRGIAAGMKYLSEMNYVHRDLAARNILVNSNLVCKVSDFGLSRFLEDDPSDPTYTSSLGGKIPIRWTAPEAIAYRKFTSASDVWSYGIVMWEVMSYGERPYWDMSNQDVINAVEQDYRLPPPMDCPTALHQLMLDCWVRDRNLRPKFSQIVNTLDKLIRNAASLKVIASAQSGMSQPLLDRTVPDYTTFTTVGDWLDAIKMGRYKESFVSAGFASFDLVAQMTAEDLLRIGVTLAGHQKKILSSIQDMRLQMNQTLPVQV

Cn1cncc1[C@](O)(COc1ccc(C#N)cc1-c1ccc(OC(F)(F)F)cc1)c1ccc(C#N)cc1  remaining binding (cell-free assay; competition with immobilised ligand; 1 µM): 100%
CC(C)(C)c1cc(C=C(C#N)C#N)cc(Br)c1O  remaining activity (enzyme activity; inhibitor; 0.5 µM): 107%
COc1cc(Nc2ncc(F)c(Nc3ccc4c(n3)NC(=O)C(C)(C)O4)n2)cc(OC)c1OC  inhibition (binding; 10 µM): 0%
Cn1cc(-c2cc(F)cc(N3CCn4c(cc5c4CCCC5)C3=O)c2CO)cc(Nc2ccc(N3CCN(C4COC4)CC3)cn2)c1=O  inhibition (enzyme activity; inhibitor; 0.1 µM): 7%
Cc1nn(C)cc1-c1nc2c(N3CCN(Cc4ccc(Cl)cc4)CC3)c(Cl)cnc2[nH]1  remaining binding (binding; competition with immobilised ligand; 1 µM): 77%
N#CC1(c2ccccn2)CCN(Cc2cc(C(=O)O)c(=O)n3ccccc23)CC1  remaining binding (cell-free assay; competition with immobilised ligand; 1 µM): 92%
Cn1cc(-c2cccc(N3CCc4c(sc5c4CC(C)(C)C5)C3=O)c2CO)cc(Nc2ccncn2)c1=O  inhibition (enzyme activity; inhibitor; 1 µM): 1%
O=c1[nH]c2ccccc2n1C1CCN(Cc2ccc(-c3[nH]c4cc5ncnc5cc4nc3-c3ccccc3)cc2)CC1  remaining signal (cell-free assay; 0.5 µM): 104%
COc1ncccc1-c1cnn2ccc(N3CCN(C(=O)OC(C)C)CC3)nc12  remaining binding (binding; competition with immobilised ligand; 1 µM): 100%
